Measurements: ChEMBL document CHEMBL1133684, “Novel cannabinol probes for CB1 and CB2 cannabinoid receptors” (J Med Chem, 2000)

Assays:
[1] = target: Cannabinoid receptor (Homo sapiens) (UniProt P34972+P21554); test: Ratio of Ki of CB1 receptor to that of CB2 receptor; assay type: protein assay
Cannabinoid receptor 1 [2] = target: T1, Cannabinoid receptor 1 (Homo sapiens, UniProt P21554); test: Binding affinity was determined for Cannabinoid receptor 1
Cannabinoid receptor 2 [3] = target: T2, Cannabinoid receptor 2 (Homo sapiens, UniProt P34972); test: Binding affinity was determined for Cannabinoid receptor 2
Outline: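 Radioligand displacement on P2 membrane preparations, filtration method. Test compounds kept as 1 mg/mL stocks in absolute ethanol at -20 °C.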

Cannabinoid receptor 2 [4] = target: T2, Cannabinoid receptor 2; test: Binding affinity was determined for cannabinoid receptor 2
Outline: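 Radioligand displacement on P2 membrane preparations, filtration method. Test compounds kept as 1 mg/mL stocks in absolute ethanol at -20 °C. Displacement curves came from incubating the drugs with 1 nM [³H][…].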

Cannabinoid receptor 1 [5] = target: T1, Cannabinoid receptor 1; test: Compound was tested for inhibition of Adenylyl cyclase in cannabinoid receptor 1 (CB1).

T2 sequence (P34972 whole entry): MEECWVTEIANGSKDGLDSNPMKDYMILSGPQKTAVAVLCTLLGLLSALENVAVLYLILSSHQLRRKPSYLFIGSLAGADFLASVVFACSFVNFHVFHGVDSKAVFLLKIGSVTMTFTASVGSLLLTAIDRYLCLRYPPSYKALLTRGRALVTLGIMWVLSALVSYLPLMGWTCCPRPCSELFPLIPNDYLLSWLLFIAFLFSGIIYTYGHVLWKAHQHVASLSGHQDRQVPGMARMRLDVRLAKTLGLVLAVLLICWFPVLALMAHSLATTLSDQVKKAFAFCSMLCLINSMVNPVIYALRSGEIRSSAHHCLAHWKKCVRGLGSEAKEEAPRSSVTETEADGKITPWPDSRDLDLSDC
T1 sequence (P21554 whole entry): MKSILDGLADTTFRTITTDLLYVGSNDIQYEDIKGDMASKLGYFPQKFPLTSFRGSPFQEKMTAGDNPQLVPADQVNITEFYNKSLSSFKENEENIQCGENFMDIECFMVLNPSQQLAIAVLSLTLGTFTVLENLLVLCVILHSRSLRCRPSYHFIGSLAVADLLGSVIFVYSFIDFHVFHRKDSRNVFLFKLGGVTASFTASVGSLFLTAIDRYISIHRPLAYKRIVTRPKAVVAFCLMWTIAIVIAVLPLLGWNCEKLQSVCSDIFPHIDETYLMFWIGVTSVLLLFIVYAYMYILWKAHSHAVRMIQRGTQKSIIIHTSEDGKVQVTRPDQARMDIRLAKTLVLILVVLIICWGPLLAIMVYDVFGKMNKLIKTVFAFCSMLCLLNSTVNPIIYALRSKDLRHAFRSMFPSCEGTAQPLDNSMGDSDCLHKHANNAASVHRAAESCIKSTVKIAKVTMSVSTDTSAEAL
Chain of Cannabinoid receptor (Homo sapiens) (P21554 whole entry, looked up): as the sequence (P21554 whole entry) above
Chain of Cannabinoid receptor (Homo sapiens) (P34972 whole entry, looked up): as the sequence (P34972 whole entry) above

SMILES | Ratio [1] | Ki (Cannabinoid receptor 1 [2]) [nM] | Ki (Cannabinoid receptor 2 [3]) [nM] | Ki (Cannabinoid receptor 2 [4]) [nM] | Ki (Cannabinoid receptor 1 [5]) [nM]
CCCCCCC(C)(C)c1cc(O)c2c(c1)OC(C)(C)c1ccc(C(=O)OC)cc1-2 | 3.7 | 14 | 3.8 | – | –
CCCCCCC(C)(C)c1ccc2c(c1)OC(C)(C)c1ccc(C)cc1-2 | 2.6 | 434 | 167 | – | –
CCCCCCC(C)(C)c1cc(OC)c2c(c1)OC(C)(C)c1ccc(C(=O)OC(C)C)cc1-2 | – | > 10000 | > 10000 | – | –
CCCCCCC(C)(C)c1cc(O)c2c(c1)OC(C)(C)c1ccc(CO)cc1-2 | 0.5 | 0.1 | – | – | –
CCCCCCC(C)(C)c1cc(O)c2c(c1)OC(C)(C)c1ccc(C)cc1-2 | 0.4 | 1 | – | 2.24 | 2
CCCCCCC(C)(C)c1cc(OC)c2c(c1)OC(C)(C)c1ccc(C)cc1-2 | 2.4 | 681 | 286 | – | –
CCCCCCOC(=O)c1ccc2c(c1)-c1c(OC)cc(C(C)(C)CCCCCC)cc1OC2(C)C | – | > 10000 | > 10000 | – | –
CCCCCCC(C)(C)c1cc(OC)c2c(c1)OC(C)(C)c1ccc(C(=O)OCc3ccc4ccccc4c3)cc1-2 | – | > 10000 | > 10000 | – | –
CCCCCCC(C)(C)c1ccc2c(c1)OC(C)(C)c1ccc(C(=O)OC)cc1-2 | 2 | 558 | 276 | – | –
CCCCCCC(C)(C)c1ccc(-c2cc(C)ccc2C(C)C)c(O)c1 | 10 | 33 | – | – | –
CCCC(C)(C)c1ccc2c(c1)OC(C)(C)c1ccc(C(=O)OC)cc1-2 | > 16.4 | > 10000 | 611 | – | –
CCCCCCC(C)(C)c1cc(OC)c2c(c1)OC(C)(C)c1ccc(C(=O)OCCC)cc1-2 | 8.1 | 1730 | 214 | – | –
CCCC(C)(C)c1ccc(-c2cc(C)ccc2C(C)C)c(O)c1 | 7.7 | 875 | – | – | –
CCCC(C)(C)c1ccc2c(c1)OC(C)(C)c1ccc(CO)cc1-2 | 3 | – | 67 | – | –
CCCCCCC(C)(C)c1ccc2c(c1)OC(C)(C)c1ccc(CO)cc1-2 | 2 | 2 | 1 | – | –
CCCC(C)(C)c1cc(O)c2c(c1)OC(C)(C)c1ccc(C)cc1-2 | 7 | 42 | 6 | – | –
CCCCCCC(C)(C)c1cc(OC)c2c(c1)OC(C)(C)c1ccc(C(=O)OC)cc1-2 | > 18.9 | > 10000 | 529 | – | –
CCCCCCC(C)(C)c1cc(OC)c2c(c1)OC(C)(C)c1ccc(C(=O)OCc3ccccc3)cc1-2 | – | > 10000 | > 10000 | – | –
